The text below walks through data of ChEMBL document CHEMBL2021899, “Anti-AIDS agents 89. Identification of DCX derivatives as anti-HIV and chemosensitizing dual function agents to overcome P-gp-mediated drug resistance for AIDS therapy” (Bioorg Med Chem Lett, 2012).

In data set [1] the test system is KB. The experiment in a line: Reversal of p-glycoprotein-mediated multidrug resistance in human vincristine-resistance KB cells assessed as potentiation of vincristine-induced cytotoxicity at 4 uM after 48 hrs by SRB assay. The class given is cell-based. Put shortly: (§1)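 Vincristine-resistant, P-gp over-expressing KB-vin cells were exposed to vincristine alone or with co-treatment by the test agent, with verapamil as positive control. Vincristine GI50 was read by SRB assay. Fold value = GI50 (vincristine alone) / GI50 (vincristine + test agent). At least three independent experiments.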
In general terms: The SRB assay estimates cell density from bound dye.

A short description of data set [2]: Cytotoxicity against human TZM-bl cells after 48 hrs by CytoTox-GloTM assay. The class given is cell-based.
Data set [3] has as its system Human immunodeficiency virus. The experiment in a line: Antiviral activity against HIV/NL4-3 infected in human TZM-bl cells assessed as inhibition of viral replication after 48 hrs by luciferase reporter gene assay. The class given is functional, organism-based. The note with it: Human immunodeficiency virus 1, NL4-3, TZM-bl. In general terms: A reporter such as luciferase makes a cellular process visible.

The test system of data set [4] is KB. Put plainly: Reversal of p-glycoprotein-mediated multidrug resistance in human vincristine-resistance KB cells assessed as potentiation of vincristine-induced cytotoxicity at 4 uM after 48 hrs by SRB assay relative to verapamil. In kind it is cell-based. Put shortly: as §1
Data set [5] has as its target ATP-dependent translocase ABCB1 (Homo sapiens, UniProt P08183). The experiment in a line: Inhibition of p-glycoprotein-mediated doxorubicin efflux in human KB cells assessed as doxorubicin accumulation preincubated for 1 hr prior doxorubicin addition measured after 3 hrs by fluorometric assay. The class given is cell-based. The method, boiled down: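 KB-vin cells were seeded at 5 × 10³ per well and grown 72 h at 37 °C in 5% CO2, then washed. They were pretreated with sample or vehicle for 1 h, then doxorubicin was added to 10 final and incubated 3 h. Cells were washed in ice-cold PBS and lysed in 1% SDS/PBS; fluorescence was read at Ex 488/Em 580 nm. Value = fluorescence with compound / without, after control subtraction. Verapamil served as positive control.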

Data set [6] relates to KB. The experiment in a line: Ratio of GI50 for human vincristine-resistance KB cells to GI50 for wild type human KB cells. The class given is functional.
The test system of data set [7] is KB. Put plainly: Cytotoxicity against human KB cells at 4 uM after 48 hrs by SRB assay. The class given is functional.

By IC50 is commonly meant the concentration needed to halve the response being measured. Read a low IC50 as higher potency. The EC50 is the concentration giving half of the maximal effect. A word on the GI50: it is the concentration that inhibits growth by half. Read a high GI50 as lower sensitivity of the cells.

ATP-dependent translocase ABCB1, sequence (P08183 whole entry): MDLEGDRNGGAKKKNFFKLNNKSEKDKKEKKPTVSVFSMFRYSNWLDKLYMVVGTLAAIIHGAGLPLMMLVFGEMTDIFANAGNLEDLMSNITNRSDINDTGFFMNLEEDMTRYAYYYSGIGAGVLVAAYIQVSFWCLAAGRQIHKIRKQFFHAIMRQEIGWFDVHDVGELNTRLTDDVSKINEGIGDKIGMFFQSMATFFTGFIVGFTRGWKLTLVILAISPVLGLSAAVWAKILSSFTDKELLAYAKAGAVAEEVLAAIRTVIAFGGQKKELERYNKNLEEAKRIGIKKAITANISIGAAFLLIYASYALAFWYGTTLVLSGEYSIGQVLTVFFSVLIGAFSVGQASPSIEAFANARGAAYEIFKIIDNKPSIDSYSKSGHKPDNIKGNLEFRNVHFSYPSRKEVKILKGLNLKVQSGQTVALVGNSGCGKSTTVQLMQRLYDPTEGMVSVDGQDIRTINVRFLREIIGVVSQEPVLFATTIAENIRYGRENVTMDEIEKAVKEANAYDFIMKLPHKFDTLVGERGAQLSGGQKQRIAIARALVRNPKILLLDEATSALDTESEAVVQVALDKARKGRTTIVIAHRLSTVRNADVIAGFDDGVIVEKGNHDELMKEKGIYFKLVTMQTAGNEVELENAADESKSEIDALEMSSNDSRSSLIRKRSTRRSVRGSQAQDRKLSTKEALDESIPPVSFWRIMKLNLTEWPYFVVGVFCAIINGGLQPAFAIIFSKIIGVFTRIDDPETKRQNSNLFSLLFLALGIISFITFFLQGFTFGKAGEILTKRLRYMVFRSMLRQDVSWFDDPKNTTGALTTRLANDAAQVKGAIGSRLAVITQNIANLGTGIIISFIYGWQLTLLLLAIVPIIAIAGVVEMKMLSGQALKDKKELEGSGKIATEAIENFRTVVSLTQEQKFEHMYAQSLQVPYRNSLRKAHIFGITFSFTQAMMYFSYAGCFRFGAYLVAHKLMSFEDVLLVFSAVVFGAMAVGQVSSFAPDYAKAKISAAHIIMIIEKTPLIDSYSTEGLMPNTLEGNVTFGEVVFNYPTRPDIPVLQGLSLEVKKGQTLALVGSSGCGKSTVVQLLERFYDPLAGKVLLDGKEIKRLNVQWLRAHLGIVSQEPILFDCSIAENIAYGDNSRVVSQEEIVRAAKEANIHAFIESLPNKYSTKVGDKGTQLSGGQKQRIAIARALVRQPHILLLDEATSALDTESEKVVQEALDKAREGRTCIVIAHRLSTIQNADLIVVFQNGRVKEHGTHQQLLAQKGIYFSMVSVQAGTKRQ

Consider `COc1ccc2c(=O)c3c(OC)cc4c(c3oc2c1)[C@@H](OC(=O)[C@@]12CCC(C)(C(=O)O1)C2(C)C)[C@@H](OC(=O)[C@@]12CCC(C)(C(=O)O1)C2(C)C)C(C)(C)O4`, for which, in the data set on KB [1], the fold change (FC) was 98. The IC50 in data set [2] is above 10 µM. Further, in data set [3], the EC50 turned out to be 362 nM.

With `CC1(C)Oc2ccc3c(=O)c4ccccc4oc3c2[C@@H](OC(=O)[C@@]23CCC(C)(C(=O)O2)C3(C)C)[C@H]1OC(=O)[C@@]12CCC(C)(C(=O)O1)C2(C)C`, the fold change (FC) with KB [1] stood at 1260; in the data set on KB [4] it was 20. For the same compound, in data set [2], the IC50 was above 10 µM. Also, in data set [3], the EC50 came to 308 nM.

`COc1cc2c(c3oc4cc(C)ccc4c(=O)c13)[C@@H](OC(=O)[C@@]13CCC(C)(C(=O)O1)C3(C)C)[C@@H](OC(=O)[C@@]13CCC(C)(C(=O)O1)C3(C)C)C(C)(C)O2`: in the data set with KB [1], the fold change (FC) came out at 352. The IC50 in data set [2] was above 10 µM. Besides, the EC50 in data set [3] was found to be 95 nM.

Turning to `COc1ccc(CCN(C)CCCC(C#N)(c2ccc(OC)c(OC)c2)C(C)C)cc1OC` (stereo unspecified), the fold change (FC) in the data set with KB [1] came to 60.

On to `CCc1cc(=O)c2c(C)cc3c(c2o1)[C@@H](OC(=O)[C@@]12CCC(C)(C(=O)O1)C2(C)C)[C@@H](OC(=O)[C@@]12CCC(C)(C(=O)O1)C2(C)C)C(C)(C)O3`, for which the fold change (FC) in the data set with KB [1] was found to be 677. In addition, the IC50 in data set [2] was above 10 µM. Further, in data set [3], the EC50 was 100 nM. Besides, the “inhibition (INH)” value in data set [5] is “Active”.

With `COc1cc(C)c2c(=O)c3c(OC)cc4c(c3oc2c1)[C@@H](OC(=O)[C@@]12CCC(C)(C(=O)O1)C2(C)C)[C@@H](OC(=O)[C@@]12CCC(C)(C(=O)O1)C2(C)C)C(C)(C)O4`, in the data set on KB [1], the fold change (FC) came to 518. For the same compound, the IC50 in data set [2] was above 10 µM. In addition, the EC50 in data set [3] is 140 nM.

For `COc1cccc2c(=O)c3c(OC)cc4c(c3oc12)[C@@H](OC(=O)[C@@]12CCC(C)(C(=O)O1)C2(C)C)[C@@H](OC(=O)[C@@]12CCC(C)(C(=O)O1)C2(C)C)C(C)(C)O4`, the fold change (FC) with KB [1] is 1020; in the data set on KB [4], 20. The same compound displayed an IC50 in data set [2] above 10 µM.

With `COc1cc2c(c3oc4c(C)cccc4c(=O)c13)[C@@H](OC(=O)[C@@]13CCC(C)(C(=O)O1)C3(C)C)[C@@H](OC(=O)[C@@]13CCC(C)(C(=O)O1)C3(C)C)C(C)(C)O2`, the fold change (FC) was 1100 with KB [1] and 20 in the data set with KB [4]. For the same compound, the IC50 in data set [2] was above 10 µM. In data set [3], the concentration giving a half-maximal response (EC50) worked out at 1520 nM.

Turning to `COc1cc2c(c3oc4c(F)cccc4c(=O)c13)[C@@H](OC(=O)[C@@]13CCC(C)(C(=O)O1)C3(C)C)[C@@H](OC(=O)[C@@]13CCC(C)(C(=O)O1)C3(C)C)C(C)(C)O2`, the fold change (FC) in the data set on KB [1] is 880. For the same compound, the 50% inhibitory concentration (IC50) in data set [2] is above 10 µM. Also, the EC50 in data set [3] was found to be 230 nM.

`CC1(C)Oc2cc(O)c3c(=O)c4ccccc4oc3c2[C@@H](OC(=O)[C@@]23CCC(C)(C(=O)O2)C3(C)C)[C@H]1OC(=O)[C@@]12CCC(C)(C(=O)O1)C2(C)C`: in the data set on KB [1], the fold change (FC) is below 24. The IC50 in data set [2] was above 10 µM.

Turning to `Cc1cc(=O)c2ccc3c(c2o1)[C@@H](OC(=O)[C@@]12CCC(C)(C(=O)O1)C2(C)C)[C@@H](OC(=O)[C@@]12CCC(C)(C(=O)O1)C2(C)C)C(C)(C)O3`, the fold change (FC) in the data set with KB [1] was 88. The IC50 in data set [2] was above 10 µM. For the same compound, in data set [3], the EC50 worked out at 100 nM.

Take `CC[C@]1(O)C[C@H]2CN(CCc3c([nH]c4ccccc34)[C@@](C(=O)OC)(c3cc4c(cc3OC)N(C=O)[C@H]3[C@@](O)(C(=O)OC)[C@H](OC(C)=O)[C@]5(CC)C=CCN6CC[C@]43[C@@H]65)C2)C1` [VINCRISTINE]: in the data set with KB [6], the RatioGI50 came out at 1320. For the same compound, it took 2 nM to inhibit growth with KB [7] by half (GI50).

As to `Cc1cc(=O)c2c(C)cc3c(c2o1)[C@@H](OC(=O)[C@@]12CCC(C)(C(=O)O1)C2(C)C)[C@@H](OC(=O)[C@@]12CCC(C)(C(=O)O1)C2(C)C)C(C)(C)O3`, the fold change (FC) with KB [1] was determined as 910; with KB [4] it was 20. Also, the IC50 in data set [2] was above 10 µM. Also, the EC50 in data set [3] was found to be 36 nM. The “inhibition (INH)” value in data set [5] is reported as “Active”.

As to `COc1cc2c(c3oc4cccc(C)c4c(=O)c13)[C@@H](OC(=O)[C@@]13CCC(C)(C(=O)O1)C3(C)C)[C@@H](OC(=O)[C@@]13CCC(C)(C(=O)O1)C3(C)C)C(C)(C)O2`, the values for the fold change (FC) with KB [1] and in the data set with KB [4] were 1390 and 20, respectively. The compound further showed an IC50 in data set [2] above 10 µM. In data set [3], the EC50 is 150 nM.

`COc1ccc2oc3c4c(cc(OC)c3c(=O)c2c1)OC(C)(C)[C@H](OC(=O)[C@@]12CCC(C)(C(=O)O1)C2(C)C)[C@@H]4OC(=O)[C@@]12CCC(C)(C(=O)O1)C2(C)C`: in the data set with KB [1], the fold change (FC) stood at 343. Also, in data set [2], the IC50 is above 10 µM. In addition, the EC50 in data set [3] was found to be 121 nM.

Turning to `CCc1cc(=O)c2ccc3c(c2o1)[C@@H](OC(=O)[C@@]12CCC(C)(C(=O)O1)C2(C)C)[C@@H](OC(=O)[C@@]12CCC(C)(C(=O)O1)C2(C)C)C(C)(C)O3`, the fold change (FC) in the data set with KB [1] was found to be 132. The same compound returned an IC50 in data set [2] above 10 µM. For the same compound, the EC50 in data set [3] is 70 nM.

Consider `COc1cc2c(c3oc4ccc(C)cc4c(=O)c13)[C@@H](OC(=O)[C@@]13CCC(C)(C(=O)O1)C3(C)C)[C@@H](OC(=O)[C@@]13CCC(C)(C(=O)O1)C3(C)C)C(C)(C)O2`, for which the fold change (FC) in the data set on KB [1] amounted to 388. In addition, the IC50 in data set [2] is above 10 µM. In data set [3], the EC50 turned out to be 65 nM.

Consider `COc1cc2c(c3oc4ccc(F)cc4c(=O)c13)[C@@H](OC(=O)[C@@]13CCC(C)(C(=O)O1)C3(C)C)[C@@H](OC(=O)[C@@]13CCC(C)(C(=O)O1)C3(C)C)C(C)(C)O2`, for which the results for the fold change (FC) with KB [1] and with KB [4] were 1150 and 20, respectively. In data set [2], this compound returned an IC50 above 10 µM. The EC50 in data set [3] was found to be 100 nM.

As for `COc1cc2c(c3oc4ccccc4c(=O)c13)[C@@H](OC(=O)[C@@]13CCC(C)(C(=O)O1)C3(C)C)[C@@H](OC(=O)[C@@]13CCC(C)(C(=O)O1)C3(C)C)C(C)(C)O2`, the fold change (FC) with KB [1] was found to be 776. The same compound showed an IC50 in data set [2] above 10 µM. For the same compound, the EC50 in data set [3] was 63 nM. Besides, in data set [5], the “inhibition (INH)” value is listed as “Active”.

Consider `COc1c(Br)c2c(c3oc4ccccc4c(=O)c13)[C@@H](OC(=O)[C@@]13CCC(C)(C(=O)O1)C3(C)C)[C@@H](OC(=O)[C@@]13CCC(C)(C(=O)O1)C3(C)C)C(C)(C)O2`, for which the fold change (FC) amounted to 1650 in the data set on KB [1] and 20 with KB [4]. In data set [2], this compound registered an IC50 above 10 µM.

For the compound `COc1cc2c(c3oc4cc(Br)ccc4c(=O)c13)[C@@H](OC(=O)[C@@]13CCC(C)(C(=O)O1)C3(C)C)[C@@H](OC(=O)[C@@]13CCC(C)(C(=O)O1)C3(C)C)C(C)(C)O2`, in the data set on KB [1], the fold change (FC) was 264. Besides, the IC50 in data set [2] was above 10 µM.
